ChEMBL document CHEMBL4422629, “Discovery of an Orally Bioavailable and Central Nervous System (CNS) Penetrant mGlu7 Negative Allosteric Modulator (NAM) in Vivo Tool Compound: N-(2-(1 H-1,2,4-triazol-1-yl)-5-(trifluoromethoxy)phenyl)-4-(cyclopropylmethoxy)-3-methoxybenzamide (VU6012962)” (J Med Chem, 2019)
Active and inactive are the calls of the source. The rule behind the calls is not given here.

Tests used:
[1] = target: Metabotropic glutamate receptor 7 (Rattus norvegicus, UniProt P35400); experiment: Negative allosteric modulation of rat mGlu7 receptor expressed in HEK cells harboring Ga15 assessed as reduction in L-AP4-induced calcium flux preincubated for 142 secs followed by agonist addition and measured after 120 secs by Fluo-4-AM-dye based fluorescence assay; assay type: functional, cell-based
[2] = Fraction unbound in Sprague-Dawley rat plasma at 0.2 to 0.25 mg/kg, iv via cassette dosing measured up to 24 hrs post dose by LC/MS/MS analysis; assay type: ADME, organism-based; settings: for fraction unbound at 24 h: Sprague-Dawley, plasma
[3] = Unbound fraction in Sprague-Dawley rat brain at 0.2 to 0.25 mg/kg, iv via cassette dosing measured up to 24 hrs post dose by LC/MS/MS analysis; assay type: ADME, organism-based
[4] = system: Mus musculus; experiment: Anxiolytic-like activity in C57Bl/6J mouse assessed as increase in total time spent in the light side of the chamber at 15 mg/kg, ip measured during 10-min testing period; assay type: functional, organism-based
In short: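 Mouse light/dark box anxiety model; single ip dose with a 1 h treatment time before testing. Read-out is total time spent in the light side of the chamber versus vehicle-treated controls. Groups compared by one-way ANOVA with Dunnett's post hoc test; all data points screened with Grubb's outlier test.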

[5] = Brain to plasma permeability coefficient, Kp of the compound in Sprague-Dawley rat at 0.2 to 0.25 mg/kg, iv via cassette dosing measured up to 24 hrs post dose by LC/MS/MS analysis; assay type: ADME, organism-based
In short: (§1)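 Rat IV cassette study of plasma:brain levels. Brain Kp taken as total brain:plasma; Kp,uu corrected with the rat brain homogenate unbound fraction.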

[6] = Fraction unbound in mouse plasma at 0.2 to 0.25 mg/kg, iv via cassette dosing measured up to 24 hrs post dose by LC/MS/MS analysis; assay type: ADME, organism-based
[7] = Total brain concentration in Sprague-Dawley rat at 0.2 to 0.25 mg/kg, iv via cassette dosing measured up to 24 hrs post dose by LC/MS/MS analysis; assay type: ADME, organism-based; settings: read-out: Drug uptake; in short: as §1
[8] = Unbound brain-to-plasma concentration ratio in Sprague-Dawley rat brain at 0.2 to 0.25 mg/kg, iv via cassette dosing measured up to 24 hrs post dose by LC/MS/MS analysis; assay type: ADME, organism-based; in short: as §1
[9] = Fraction unbound in Sprague-Dawley rat brain at 0.2 to 0.25 mg/kg, iv via cassette dosing measured up to 24 hrs post dose by LC/MS/MS analysis; assay type: ADME, organism-based
[10] = Half life in Sprague-Dawley rat at 0.2 mg/kg, iv or 10 mg/kg, po measured up to 24 hrs by LC-MS/MS analysis; assay type: ADME, organism-based; settings: in vivo
In short: (§2)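 Rat discrete pharmacokinetics after iv and po (10 mg/kg) dosing, giving plasma clearance, Vss, half-life and oral bioavailability.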

[11] = Oral bioavailability in Sprague-Dawley rat at 10 mg/kg measured up to 24 hrs by LC-MS/MS analysis; assay type: ADME, organism-based; settings: in vivo; in short: as §2
[12] = Volume of distribution at steady state in Sprague-Dawley rat at 0.2 mg/kg, iv or 10 mg/kg, po measured up to 24 hrs by LC-MS/MS analysis; assay type: ADME, organism-based; settings: in vivo; in short: as §2
[13] = Brain to plasma permeability coefficient, Kp of the compound in Sprague-Dawley rat at 30 mg/kg, ip measured at 1 hr post dose by LC/MS/MS analysis; assay type: ADME, organism-based
In short: (§3)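 Rat tissue distribution after a single 30 mg/kg ip dose, with compound measured in plasma, brain and CSF. Kp taken as tissue:plasma total ratio. Unbound levels used plasma protein binding and brain homogenate binding fractions.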

[14] = Total plasma concentration in Sprague-Dawley rat at 30 mg/kg, ip measured at 1 hr post dose by LC/MS/MS analysis; assay type: ADME, organism-based; in short: as §3
[15] = Total brain concentration in Sprague-Dawley rat at 30 mg/kg, ip measured at 1 hr post dose by LC/MS/MS analysis; assay type: ADME, organism-based; settings: read-out: Drug uptake; in short: as §3
[16] = Unbound brain to plasma concentration ratio in Sprague-Dawley rat at 30 mg/kg, ip measured at 1 hr post dose by LC/MS/MS analysis; assay type: ADME, organism-based; in short: as §3
[17] = Fraction unbound in Sprague-Dawley rat plasma at 30 mg/kg, ip measured at 1 hr post dose by LC/MS/MS analysis; assay type: ADME, organism-based; settings: in vivo
[18] = Fraction unbound in Sprague-Dawley rat brain at 30 mg/kg, ip measured at 1 hr post dose by LC/MS/MS analysis; assay type: ADME, organism-based; settings: in vivo
[19] = CSF to plasma permeability coefficient, Kp of the compound in Sprague-Dawley rat at 30 mg/kg, ip measured at 1 hr post dose by LC/MS/MS analysis; assay type: ADME, organism-based; in short: as §3
[20] = target: Metabotropic glutamate receptor 1 (Homo sapiens, UniProt Q13255); experiment: Negative allosteric modulation of mGlu1 receptor (unknown origin)
[21] = target: Metabotropic glutamate receptor 2 (Homo sapiens, UniProt Q14416); experiment: Negative allosteric modulation of mGlu2 receptor (unknown origin)
[22] = target: Metabotropic glutamate receptor 3 (Homo sapiens, UniProt Q14832); experiment: Negative allosteric modulation of mGlu3 receptor (unknown origin)
[23] = target: Metabotropic glutamate receptor 4 (Homo sapiens, UniProt Q14833); experiment: Negative allosteric modulation of mGlu4 receptor (unknown origin)
[24] = target: Metabotropic glutamate receptor 5 (Homo sapiens, UniProt P41594); experiment: Negative allosteric modulation of mGlu5 receptor (unknown origin)
[25] = target: Metabotropic glutamate receptor 6 (Homo sapiens, UniProt O15303); experiment: Negative allosteric modulation of mGlu6 receptor (unknown origin)
[26] = target: Metabotropic glutamate receptor 8 (Homo sapiens, UniProt O00222); experiment: Negative allosteric modulation of mGlu8 receptor (unknown origin)
[27] = system: Mus musculus; experiment: Anti-anxiety activity in ip dosed C57Bl/6J mouse assessed as increase in total time spent in open arms by elevated zero maze assay; assay type: functional; settings: read-out: MED
In short: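 Mouse elevated zero maze after intraperitoneal dosing at several doses; read-out was total time in open arms. Analysis by one-way ANOVA with Bonferroni post hoc test against vehicle.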

[28] = system: Mus musculus; experiment: Reduction in locomotive activity in C57Bl/6J mouse assessed as reduction in total distance traveled in maze at 10 mg/kg, ip after 120 secs by elevated zero maze assay; assay type: ADME, organism-based; settings: in vivo, 2 min
In short: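 Elevated zero maze in mice dosed intraperitoneally; locomotion read as total distance traveled. Analysis by one-way ANOVA with Bonferroni post hoc test between doses.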

[29] = system: Mus musculus; experiment: Anxiolytic-like activity in C57Bl/6J mouse assessed as suppression of marble burying activity at 3 mg/kg, ip administered 45 mins before habituation for 15 mins and measured following 30 mins interval by marble burying assay; assay type: functional, organism-based
In short: (§4)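 Mouse marble-burying assay, ip dosing of test agent or fluoxetine, counting marbles buried. Analysis by one-way ANOVA with Dunnett's post hoc test against vehicle, plus Grubb's outlier test.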

[30] = system: Mus musculus; experiment: Anxiolytic-like activity in C57Bl/6J mouse assessed as increase in total time spent in the light side of the chamber at 3 mg/kg, ip measured during 10-min testing period; assay type: functional, organism-based
In short: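 Mouse light/dark box at 3 mg/kg ip, with fluoxetine 15 mg/kg ip as reference; read-out was total time in the light side. Analysis by one-way ANOVA with Dunnett's post hoc test against vehicle, plus Grubb's outlier test.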

[31] = Drug level in Sprague-Dawley rat cerebrospinal fluid at 30 mg/kg, ip measured at 1 hr post dose by LC/MS/MS analysis; assay type: ADME, organism-based; settings: read-out: Drug uptake; in short: as §3
[32] = Drug level in C57Bl/6J mouse cerebrospinal fluid at 3 mg/kg, ip measured at 1 hr post dose by LC/MS/MS analysis; assay type: ADME, organism-based; settings: read-out: Drug uptake
In short: (§5)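 Mouse pharmacokinetic assessment at 3 mg/kg ip, sampled at the 1 h time point used in the behavioural tests.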

[33] = Plasma concentration in C57Bl/6J mouse at 3 mg/kg, ip measured at 1 hr post dose by LC/MS/MS analysis; assay type: ADME, organism-based; in short: as §5
[34] = target: 5-hydroxytryptamine receptor 2B (Homo sapiens) (UniProt P41595); experiment: Binding affinity to cloned human 5-HT2B expressed in CHO-K1 cell membranes by radioligand displacement assay
In short: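 Eurofins lead profiling panel of 68 GPCRs, ion channels and transporters, tested at 10 μM and read as percent activity.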

[35] = Ratio of drug level in Sprague-Dawley rat cerebrospinal fluid at 30 mg/kg, ip measured at 1 hr post dose by LC/MS/MS analysis to Negative allosteric modulation of rat mGlu7 receptor expressed in HEK cells harboring Ga15; assay type: ADME, organism-based; settings: in vivo
[36] = system: Mus musculus; experiment: Anxiolytic-like activity in C57Bl/6J mouse assessed as suppression of marble burying activity […], ip administered 45 mins before habituation for 15 mins and measured following 30 mins interval by marble burying assay; assay type: functional, organism-based; settings: 3 mg/kg, in the assay text read “3 mg/kg” for “15 mg/kg”; in short: as §4
[37] = Ratio of drug level in C57Bl/6J mouse cerebrospinal fluid at 3 mg/kg, ip measured at 1 hr post dose by LC/MS/MS analysis to negative allosteric modulation of rat mGlu7 receptor expressed in HEK cells harboring Ga15; assay type: ADME, organism-based; settings: in vivo
[38] = Unbound brain concentration in Sprague-Dawley rat at 0.2 to 0.25 mg/kg, iv via cassette dosing measured up to 24 hrs post dose by LC/MS/MS analysis; assay type: ADME, organism-based; settings: in vivo; in short: as §1

Chain of Metabotropic glutamate receptor 7 (P35400 whole entry): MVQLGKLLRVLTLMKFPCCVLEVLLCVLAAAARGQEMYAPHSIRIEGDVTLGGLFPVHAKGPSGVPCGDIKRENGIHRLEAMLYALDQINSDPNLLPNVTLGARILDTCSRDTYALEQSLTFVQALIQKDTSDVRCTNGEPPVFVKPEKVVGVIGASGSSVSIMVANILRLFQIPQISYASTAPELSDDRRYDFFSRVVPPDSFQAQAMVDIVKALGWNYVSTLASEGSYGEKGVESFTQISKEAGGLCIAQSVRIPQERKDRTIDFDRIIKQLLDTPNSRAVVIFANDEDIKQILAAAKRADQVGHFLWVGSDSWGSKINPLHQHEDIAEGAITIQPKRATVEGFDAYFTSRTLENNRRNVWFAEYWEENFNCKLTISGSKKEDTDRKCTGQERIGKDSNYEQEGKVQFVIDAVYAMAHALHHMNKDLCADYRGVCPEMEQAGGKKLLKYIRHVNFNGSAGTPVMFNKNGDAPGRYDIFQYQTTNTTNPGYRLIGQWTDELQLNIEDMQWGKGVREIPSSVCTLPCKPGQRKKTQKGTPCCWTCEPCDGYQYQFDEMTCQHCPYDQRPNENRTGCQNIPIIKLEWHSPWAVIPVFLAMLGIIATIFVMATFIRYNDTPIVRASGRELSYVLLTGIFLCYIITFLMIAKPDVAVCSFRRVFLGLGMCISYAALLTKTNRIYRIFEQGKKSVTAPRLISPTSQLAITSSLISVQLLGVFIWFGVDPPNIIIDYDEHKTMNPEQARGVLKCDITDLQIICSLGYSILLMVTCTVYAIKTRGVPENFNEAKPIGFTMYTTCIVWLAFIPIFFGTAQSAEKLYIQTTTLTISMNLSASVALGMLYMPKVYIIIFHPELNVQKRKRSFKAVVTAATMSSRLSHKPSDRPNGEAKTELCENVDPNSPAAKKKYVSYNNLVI
Chain of Metabotropic glutamate receptor 4 (Q14833 whole entry): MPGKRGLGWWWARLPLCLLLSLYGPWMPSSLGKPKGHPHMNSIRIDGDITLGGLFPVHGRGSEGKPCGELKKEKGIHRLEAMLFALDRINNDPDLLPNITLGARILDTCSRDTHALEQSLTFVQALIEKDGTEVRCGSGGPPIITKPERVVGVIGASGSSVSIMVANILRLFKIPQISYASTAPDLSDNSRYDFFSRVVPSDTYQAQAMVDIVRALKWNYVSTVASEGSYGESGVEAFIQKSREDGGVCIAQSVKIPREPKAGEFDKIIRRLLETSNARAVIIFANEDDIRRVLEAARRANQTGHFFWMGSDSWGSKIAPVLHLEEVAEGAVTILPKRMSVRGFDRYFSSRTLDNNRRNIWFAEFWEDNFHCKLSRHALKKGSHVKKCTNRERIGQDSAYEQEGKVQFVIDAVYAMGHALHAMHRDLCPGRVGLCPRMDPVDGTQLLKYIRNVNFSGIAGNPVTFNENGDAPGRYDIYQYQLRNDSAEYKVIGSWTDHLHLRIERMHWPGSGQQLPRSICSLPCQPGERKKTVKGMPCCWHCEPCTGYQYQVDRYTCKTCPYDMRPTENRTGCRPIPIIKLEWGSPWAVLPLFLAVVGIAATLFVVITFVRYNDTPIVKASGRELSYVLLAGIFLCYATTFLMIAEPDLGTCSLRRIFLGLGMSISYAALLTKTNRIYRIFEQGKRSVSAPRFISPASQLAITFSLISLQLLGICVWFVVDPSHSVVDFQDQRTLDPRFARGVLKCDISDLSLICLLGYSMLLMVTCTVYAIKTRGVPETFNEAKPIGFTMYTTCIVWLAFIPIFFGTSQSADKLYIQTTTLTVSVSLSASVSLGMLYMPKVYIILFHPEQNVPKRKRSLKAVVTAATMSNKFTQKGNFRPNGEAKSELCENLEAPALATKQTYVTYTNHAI
Chain of Metabotropic glutamate receptor 5 (P41594 whole entry): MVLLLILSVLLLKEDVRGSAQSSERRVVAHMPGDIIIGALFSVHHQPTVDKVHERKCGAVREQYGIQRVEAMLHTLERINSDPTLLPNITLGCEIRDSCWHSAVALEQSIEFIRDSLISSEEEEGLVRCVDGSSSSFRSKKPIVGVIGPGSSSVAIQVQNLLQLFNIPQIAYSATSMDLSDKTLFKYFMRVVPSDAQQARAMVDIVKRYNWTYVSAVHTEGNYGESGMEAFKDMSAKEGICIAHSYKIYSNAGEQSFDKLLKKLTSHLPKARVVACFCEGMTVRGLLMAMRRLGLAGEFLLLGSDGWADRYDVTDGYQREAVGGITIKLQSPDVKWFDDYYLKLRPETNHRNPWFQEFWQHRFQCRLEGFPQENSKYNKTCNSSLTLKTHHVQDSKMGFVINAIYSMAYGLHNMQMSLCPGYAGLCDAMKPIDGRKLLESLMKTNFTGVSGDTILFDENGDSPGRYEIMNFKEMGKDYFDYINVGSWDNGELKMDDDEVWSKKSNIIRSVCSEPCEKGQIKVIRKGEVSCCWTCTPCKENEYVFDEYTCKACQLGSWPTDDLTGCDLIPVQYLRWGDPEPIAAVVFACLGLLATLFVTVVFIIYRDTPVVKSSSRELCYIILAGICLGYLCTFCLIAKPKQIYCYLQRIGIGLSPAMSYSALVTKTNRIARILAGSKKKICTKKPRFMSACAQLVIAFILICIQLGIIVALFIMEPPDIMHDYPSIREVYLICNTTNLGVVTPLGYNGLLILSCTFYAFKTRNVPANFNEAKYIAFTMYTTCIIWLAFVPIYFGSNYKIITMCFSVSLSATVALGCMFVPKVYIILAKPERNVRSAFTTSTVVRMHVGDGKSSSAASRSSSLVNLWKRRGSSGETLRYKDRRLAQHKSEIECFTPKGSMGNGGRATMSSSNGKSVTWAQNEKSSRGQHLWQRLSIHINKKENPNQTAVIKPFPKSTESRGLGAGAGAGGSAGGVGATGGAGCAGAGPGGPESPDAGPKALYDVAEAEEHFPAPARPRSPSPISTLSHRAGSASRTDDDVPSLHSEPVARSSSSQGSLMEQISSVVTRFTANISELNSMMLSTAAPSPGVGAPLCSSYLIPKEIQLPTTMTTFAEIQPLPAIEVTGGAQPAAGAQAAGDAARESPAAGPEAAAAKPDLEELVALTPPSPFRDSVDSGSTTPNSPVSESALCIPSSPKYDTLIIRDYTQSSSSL
Chain of Metabotropic glutamate receptor 1 (Q13255 whole entry): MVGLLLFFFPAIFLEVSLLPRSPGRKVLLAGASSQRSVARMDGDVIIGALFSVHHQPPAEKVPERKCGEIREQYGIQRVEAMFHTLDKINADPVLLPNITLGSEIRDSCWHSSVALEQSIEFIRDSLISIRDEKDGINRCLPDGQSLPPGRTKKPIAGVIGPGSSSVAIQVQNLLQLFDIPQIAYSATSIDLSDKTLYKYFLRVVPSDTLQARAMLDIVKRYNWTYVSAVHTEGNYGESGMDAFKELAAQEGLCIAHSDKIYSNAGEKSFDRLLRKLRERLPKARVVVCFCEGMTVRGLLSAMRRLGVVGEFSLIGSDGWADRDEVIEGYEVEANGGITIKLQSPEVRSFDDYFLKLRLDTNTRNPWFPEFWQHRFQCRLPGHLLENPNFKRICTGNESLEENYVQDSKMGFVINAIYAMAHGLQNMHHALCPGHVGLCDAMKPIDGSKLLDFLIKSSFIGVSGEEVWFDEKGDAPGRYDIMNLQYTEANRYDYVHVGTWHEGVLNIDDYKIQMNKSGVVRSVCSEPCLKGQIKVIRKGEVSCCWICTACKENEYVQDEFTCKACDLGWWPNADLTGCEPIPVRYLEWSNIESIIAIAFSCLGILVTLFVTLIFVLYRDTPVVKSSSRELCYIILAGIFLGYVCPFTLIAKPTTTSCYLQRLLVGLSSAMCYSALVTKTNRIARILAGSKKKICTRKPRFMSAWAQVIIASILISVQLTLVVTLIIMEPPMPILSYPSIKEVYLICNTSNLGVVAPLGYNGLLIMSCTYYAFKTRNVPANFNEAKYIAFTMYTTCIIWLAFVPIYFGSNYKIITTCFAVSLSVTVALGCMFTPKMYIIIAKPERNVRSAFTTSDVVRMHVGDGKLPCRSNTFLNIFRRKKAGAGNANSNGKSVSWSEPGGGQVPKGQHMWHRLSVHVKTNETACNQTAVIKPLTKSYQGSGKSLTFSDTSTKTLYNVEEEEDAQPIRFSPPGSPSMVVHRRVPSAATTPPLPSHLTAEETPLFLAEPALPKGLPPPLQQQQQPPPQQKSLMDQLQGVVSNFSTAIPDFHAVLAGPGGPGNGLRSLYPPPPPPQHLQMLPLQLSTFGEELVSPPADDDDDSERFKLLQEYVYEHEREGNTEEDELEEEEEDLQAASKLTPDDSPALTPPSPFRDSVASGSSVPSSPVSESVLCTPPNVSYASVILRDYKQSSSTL
Chain of 5-hydroxytryptamine receptor 2B (Homo sapiens) (P41595 whole entry): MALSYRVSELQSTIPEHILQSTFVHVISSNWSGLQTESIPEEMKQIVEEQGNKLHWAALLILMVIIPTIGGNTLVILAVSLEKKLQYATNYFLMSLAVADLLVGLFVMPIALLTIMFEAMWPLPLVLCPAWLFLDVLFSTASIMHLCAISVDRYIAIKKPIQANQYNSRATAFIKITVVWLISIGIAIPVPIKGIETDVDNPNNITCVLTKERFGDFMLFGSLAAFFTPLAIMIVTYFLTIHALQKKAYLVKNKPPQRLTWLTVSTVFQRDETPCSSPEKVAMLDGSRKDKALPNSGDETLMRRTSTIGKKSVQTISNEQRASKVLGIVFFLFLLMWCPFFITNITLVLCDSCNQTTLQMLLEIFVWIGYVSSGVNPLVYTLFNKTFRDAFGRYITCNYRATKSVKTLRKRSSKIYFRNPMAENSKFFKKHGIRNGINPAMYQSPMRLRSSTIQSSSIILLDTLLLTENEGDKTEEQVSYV

With COc1ccc(CCCNc2cc(Cl)ccc2-n2cncn2)cc1OC the IC50 [1] was > 10 µM.

With COc1ccc(CCCNc2cc(OC(F)(F)F)ccc2-n2cncn2)cc1OC the IC50 [1] was 1.6 µM, the fraction unbound at 24 h [2] was 0.01 to 0.03 and the fraction unbound at 24 h [3] was < 0.003.

Compound COc1ccc(CNc2cc(Cl)ccc2-n2cncn2)cc1OC has an IC50 [1] of 7.9 µM.

Compound COc1cc(C(=O)Nc2cc(OC(F)(F)F)ccc2-n2cncn2)ccc1OCc1ccccc1 has an IC50 [1] of 3.1 µM.

For COc1ccc(CNc2cc(OC(F)(F)F)ccc2-n2cncn2)cc1OC, the IC50 [1] was 5.9 µM, the fraction unbound at 24 h [2] was 0.01 to 0.03 and the fraction unbound at 24 h [3] was < 0.003.

In the case of CNCCC(Oc1ccc(C(F)(F)F)cc1)c1ccccc1 (centres undefined), the Activity [4] is reported as “Active”.

With COc1cc(C(=O)Nc2cc(OC(F)(F)F)ccc2-n2cncn2)ccc1OCC(F)(F)F the IC50 [1] was > 30 µM.

With COc1cc(F)c(CCCNc2cc(Cl)ccc2-n2cncn2)cc1OC the IC50 [1] was > 10 µM.

COc1cc(C(=O)Nc2cc(OC(F)(F)F)ccc2-n2cncn2)ccc1OCC1CCCC1 showed an IC50 [1] of 2.8 µM.

With COc1cc(F)c(OCCNc2cc(Cl)ccc2-n2cncn2)cc1OC the IC50 [1] was > 10 µM.

Compound COc1cc(C(=O)Nc2cc(OC(F)(F)F)ccc2-n2cncn2)ccc1OCC(C)C has an IC50 [1] of 1.2 µM.

For COc1cc(F)c(OCCNc2cc(OC(F)(F)F)ccc2-n2cncn2)cc1OC, the IC50 [1] was 1.2 µM, the fraction unbound at 24 h [2] was 0.01 to 0.03 and the fraction unbound at 24 h [3] was < 0.003.

In the case of COc1cc(C(=O)Nc2cc(OC(F)(F)F)ccc2-n2cncn2)ccc1OCC1CCC1, the IC50 [1] is reported as 1.4 µM.

Compound COc1cc(C(=O)Nc2cc(OC(F)(F)F)ccc2-n2cncn2)ccc1OCC1CC1 has an IC50 [1] of 0.35 µM, a Kp [5] of 2.35 and a Fu ([2]; in vivo, 24 h) of 0.028. The fraction unbound at 24 h [6] was 0.026, the concentration at 24 h [7] was 375 nM and the “K(p,uu,brain)” value [8] was 0.75. The fraction unbound at 24 h [3] was 0.009, the fraction unbound at 24 h [9] was 0.009 and the t1/2 [10] was 40 min. It also gave an F [11] of 74.9%, a Vdss [12] of 1.9 L/kg and a Kp [13] of 1.24. For the same compound, the concentration at 1 h [14] was 598 nM, the concentration at 1 h [15] was 745 nM and the “K(p,uu,brain)” value [16] was 0.38. For the same compound, the “Cp(f)” value [17] was 16.7 nM, the “Drug uptake(free)” value [18] was 6.4 nM and the Kp [19] was 2.15. The IC50 [20] was > 10 µM, the IC50 [21] was > 10 µM and the IC50 [22] was > 10 µM. The IC50 [23] was > 10 µM, the IC50 [24] was > 10 µM and the IC50 [25] was > 10 µM. For the same compound, the IC50 [26] was > 10 µM, the minimal effective dose [27] was 3 mg/kg and the Activity [28] was “Toxic”. For the same compound, the Activity [29] was “Active”, the Activity [30] was “Active” and the concentration at 1 h [31] was 1300 nM. For the same compound, the concentration at 1 h [32] was 883 nM, the concentration at 1 h [33] was 303 nM and the Activity [34] was > 50%. For the same compound, the Ratio [35] was 3.8, the Activity [36] was “Active” and the Ratio [37] was 2.5. For the same compound, the “Drug uptake(free)” value [38] was 3.4 nM.

With COc1cc(F)c(CCCNc2cc(OC(F)(F)F)ccc2-n2cncn2)cc1OC the IC50 [1] was 1.3 µM, the fraction unbound at 24 h [2] was 0.01 to 0.03 and the fraction unbound at 24 h [3] was < 0.003.
